# Results published in ChEMBL document CHEMBL4152384, “Pyrtriazoles, a Novel Class of Store-Operated Calcium Entry Modulators: Discovery, Biological Profiling, and in Vivo Proof-of-Concept Efficacy in Acute Pancreatitis” (J Med Chem, 2018).
# Active and inactive are the calls of the source. The rule behind the calls is not given here.
# What was measured:
# [1] = tested on: Jurkat; test: Induction of store-operated calcium entry in human Jurkat cells assessed as induction of store-operated calcium entry at 10 uM preincubated for 30 mins followed by tBhQ-mediated Ca2+ depletion and Ca2+ re-addition to extracellular solution measured for 800 secs by Fluo-4 AM-based fluorometric assay relative to control; format: cell-based
# [2] = molecular target: T1, Stromal interaction molecule 1 & 2/Calcium release-activated calcium channel protein 1 (Mus musculus) (UniProt Q8BWG9+P70302+P83093); test: Modulation of STIM1/STIM2/Orai1 in mouse BV2 cells assessed as induction of store-operated calcium entry by measuring increase in AUC of calcium entry at 3 to 100 uM preincubated for 30 mins followed by tBhQ-mediated Ca2+ depletion and Ca2+ re-addition to extracellular solution measured for 600 secs by Fluo-4 AM-based fluorometric assay relative to control; format: cell-based
# [3] = molecular target: T1, Stromal interaction molecule 1 & 2/Calcium release-activated calcium channel protein 1 (Mus musculus); test: Modulation of STIM1/STIM2/Orai1 in mouse BV2 cells assessed as induction of store-operated calcium entry by measuring increase in peak amplitude at 3 to 100 uM preincubated for 30 mins followed by tBhQ-mediated Ca2+ depletion and Ca2+ re-addition to extracellular solution measured for 600 secs by Fluo-4 AM-based fluorometric assay relative to control; format: cell-based
# [4] = molecular target: T2, ORAI1/STIM1 (Homo sapiens) (UniProt Q96D31+Q13586); test: Modulation of Orai1/STIM1 (unknown origin) expressed in HEK cells assessed as potentiation of store-operated calcium currents in presence of 20 mM BAPTA by patch clamp assay relative to control; format: cell-based
# Procedure, shortened: (§1)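 Whole-cell ISOC recorded in Hek cells stably overexpressing Orai1 and transiently expressing STIM1; internal solution strongly buffered with 20 mM BAPTA; compound at 10 μM versus untreated control.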
# [5] = molecular target: T3, Short transient receptor potential channel 1 & 3/Stromal interaction molecule 1/Calcium release-activated calcium channel protein 1 (Homo sapiens) (UniProt Q96D31+Q13507+Q13586+P48995); test: Modulation of TRPC1/TRPC3/STIM1/Orai1 in HEK cells assessed as induction of store-operated calcium entry by measuring increase in AUC of calcium entry at 3 to 100 uM preincubated for 30 mins followed by tBhQ-mediated Ca2+ depletion and Ca2+ re-addition to extracellular solution measured for 600 secs by Fluo-4 AM-based fluorometric assay relative to control; format: cell-based
# [6] = molecular target: T3, Short transient receptor potential channel 1 & 3/Stromal interaction molecule 1/Calcium release-activated calcium channel protein 1 (Homo sapiens); test: Modulation of TRPC1/TRPC3/STIM1/Orai1 in HEK cells assessed as induction of store-operated calcium entry at 10 uM preincubated for 30 mins followed by tBhQ-mediated Ca2+ depletion and Ca2+ re-addition to extracellular solution measured for 800 secs by Fluo-4 AM-based fluorometric assay relative to control; format: cell-based
# [7] = molecular target: T3, Short transient receptor potential channel 1 & 3/Stromal interaction molecule 1/Calcium release-activated calcium channel protein 1 (Homo sapiens); test: Modulation of TRPC1/TRPC3/STIM1/Orai1 in HEK cells assessed as induction of store-operated calcium entry by measuring increase in peak amplitude at 3 to 100 uM preincubated for 30 mins followed by tBhQ-mediated Ca2+ depletion and Ca2+ re-addition to extracellular solution measured for 600 secs by Fluo-4 AM-based fluorometric assay relative to control; format: cell-based
# [8] = tested on: Jurkat; test: Induction of store-operated calcium entry in human Jurkat cells assessed as induction of store-operated calcium entry by measuring increase in peak amplitude at 3 to 100 uM preincubated for 30 mins followed by tBhQ-mediated Ca2+ depletion and Ca2+ re-addition to extracellular solution measured for 600 secs by Fluo-4 AM-based fluorometric assay relative to control; format: cell-based
# [9] = tested on: Jurkat; test: Induction of store-operated calcium entry in human Jurkat cells assessed as induction of store-operated calcium entry by measuring increase in AUC of calcium entry at 3 to 100 uM preincubated for 30 mins followed by tBhQ-mediated Ca2+ depletion and Ca2+ re-addition to extracellular solution measured for 600 secs by Fluo-4 AM-based fluorometric assay relative to control; format: cell-based
# [10] = tested on: voltage-gated calcium channel (Mus musculus); test: Antagonist activity at voltage-gated calcium channels in C57/BL6 mouse cerebellar granule cells assessed as inhibition of KCl-induced voltage dependent calcium entry at 10 uM by fura-2-based assay
# [11] = tested on: Jurkat; test: Induction of store-operated calcium entry in human Jurkat cells assessed as induction of store-operated calcium entry by measuring residual activity at 10 uM preincubated for 30 mins followed by tBhQ-mediated Ca2+ depletion and Ca2+ re-addition to extracellular solution measured for 600 secs by Fluo-4 AM-based fluorometric assay relative to control; format: cell-based
# [12] = molecular target: T2, ORAI1/STIM1 (Homo sapiens); test: Modulation of Orai1/STIM1 (unknown origin) expressed in HEK cells assessed as potentiation of store-operated calcium currents in presence of 20 mM BAPTA and 150 nM Ca2+ containing internal solution by patch clamp assay relative to control; format: cell-based
# [13] = molecular target: T1, Stromal interaction molecule 1 & 2/Calcium release-activated calcium channel protein 1 (Mus musculus); test: Modulation of STIM1/STIM2/Orai1 in mouse BV2 cells assessed as induction of store-operated calcium entry by measuring increase in slope at 3 to 100 uM preincubated for 30 mins followed by tBhQ-mediated Ca2+ depletion and Ca2+ re-addition to extracellular solution measured for 600 secs by Fluo-4 AM-based fluorometric assay relative to control; format: cell-based
# [14] = molecular target: Transient receptor potential cation channel subfamily M member 8 (Homo sapiens) (UniProt Q7Z2W7); test: Antagonist activity at TRPM8 (unknown origin) expressed in HEK cells assessed as inhibition of menthol -mediated calcium increase at 10 uM by fura-2-based assay; format: cell-based
# Procedure, shortened: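 TRPM8-overexpressing Hek cells; calcium rise evoked by menthol (100 μM), test compounds at 10 μM; peak amplitude read out; mean ± SEM of 600 cells from 30 plates on four separate experimental days.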
# [15] = tested on: voltage-gated calcium channel (Mus musculus); test: Antagonist activity at voltage-gated calcium channels in C57/BL6 mouse cerebellar granule cells assessed as inhibition of KCl-induced voltage dependent calcium entry at 10 uM by fura-2-based assay; remark: listed apart in the source
# [16] = molecular target: T1, Stromal interaction molecule 1 & 2/Calcium release-activated calcium channel protein 1 (Mus musculus); test: Modulation of STIM1/STIM2/Orai1 in mouse BV2 cells assessed as induction of store-operated calcium entry by measuring residual activity at 10 uM preincubated for 30 mins followed by tBhQ-mediated Ca2+ depletion and Ca2+ re-addition to extracellular solution measured for 600 secs by Fluo-4 AM-based fluorometric assay relative to control; format: cell-based
# [17] = molecular target: T3, Short transient receptor potential channel 1 & 3/Stromal interaction molecule 1/Calcium release-activated calcium channel protein 1 (Homo sapiens); test: Modulation of TRPC1/TRPC3/STIM1/Orai1 in HEK cells assessed as induction of store-operated calcium entry by measuring increase in slope at 3 to 100 uM preincubated for 30 mins followed by tBhQ-mediated Ca2+ depletion and Ca2+ re-addition to extracellular solution measured for 600 secs by Fluo-4 AM-based fluorometric assay relative to control; format: cell-based
# [18] = tested on: Jurkat; test: Induction of store-operated calcium entry in human Jurkat cells assessed as induction of store-operated calcium entry by measuring increase in slope at 3 to 100 uM preincubated for 30 mins followed by tBhQ-mediated Ca2+ depletion and Ca2+ re-addition to extracellular solution measured for 600 secs by Fluo-4 AM-based fluorometric assay relative to control; format: cell-based
# [19] = molecular target: Transient receptor potential cation channel subfamily V member 1 (Homo sapiens) (UniProt Q8NER1); test: Antagonist activity at TRPV1 (unknown origin) expressed in HEK cells assessed as inhibition of capsaicin-induced calcium increase at 10 uM by fura-2-based assay; format: cell-based
# Procedure, shortened: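 TRPV1-overexpressing Hek cells; calcium rise evoked by capsaicin (100 nM), test compounds at 10 μM; peak amplitude read out; mean ± SEM of 600 cells from 30 plates on four separate experimental days.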
# [20] = molecular target: T1, Stromal interaction molecule 1 & 2/Calcium release-activated calcium channel protein 1 (Mus musculus); test: Modulation of STIM1/STIM2/Orai1 in mouse BV2 cells assessed as induction of store-operated calcium entry at 10 uM preincubated for 30 mins followed by tBhQ-mediated Ca2+ depletion and Ca2+ re-addition to extracellular solution measured for 800 secs by Fluo-4 AM-based fluorometric assay relative to control; format: cell-based
# Procedure, shortened: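 Microplate Fluo-4 assay in mouse microglial BV-2 cells. Stores emptied with tBhQ (50 μM) in presence of compound (10 μM); extracellular Ca2+ re-added after 600 s and intracellular Ca2+ read fluorimetrically; SOCE expressed versus control.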
# [21] = molecular target: T3, Short transient receptor potential channel 1 & 3/Stromal interaction molecule 1/Calcium release-activated calcium channel protein 1 (Homo sapiens); test: Modulation of TRPC1/TRPC3/STIM1/Orai1 in HEK cells assessed as induction of store-operated calcium entry by measuring residual activity at 10 uM preincubated for 30 mins followed by tBhQ-mediated Ca2+ depletion and Ca2+ re-addition to extracellular solution measured for 600 secs by Fluo-4 AM-based fluorometric assay relative to control; format: cell-based
# [22] = species: Homo sapiens; test: Modulation of Orai1/STIM1 (unknown origin) expressed in HEK cells assessed as potentiation of store-operated calcium currents by measuring reduction in time constant of channel activation in presence of 20 mM BAPTA and 150 nM Ca2+ containing internal solution by patch clamp assay relative to control; format: cell-based
# [23] = molecular target: T1, Stromal interaction molecule 1 & 2/Calcium release-activated calcium channel protein 1 (Mus musculus); test: Modulation of STIM1/STIM2/Orai1 in mouse BV2 cells assessed as induction of store-operated calcium entry by measuring residual activity at 100 uM preincubated for 30 mins followed by tBhQ-mediated Ca2+ depletion and Ca2+ re-addition to extracellular solution measured for 600 secs by Fluo-4 AM-based fluorometric assay relative to control; format: cell-based
# [24] = Induction of store-operated calcium entry in human Jurkat cells assessed as induction of store-operated calcium entry by measuring residual activity preincubated for 30 mins followed by tBhQ-mediated Ca2+ depletion and Ca2+ re-addition to extracellular solution measured for 600 secs by Fluo-4 AM-based fluorometric assay relative to control; format: cell-based
# [25] = Drug metabolism in CD1 mouse liver microsomes assessed as 1-(4-(4-(3-Carboxyphenyl)-1H-1,2,3-triazol-1-yl)phenyl)-5-(trifluoromethyl)-1H-pyrazole-4-carboxylic Acid metabolite formation at 50 uM after 60 mins by mass spectroscopic analysis; format: ADME, microsome
# [26] = molecular target: T2, ORAI1/STIM1 (Homo sapiens); test: Inhibition of Orai1/STIM1 (unknown origin) expressed in HEK cells assessed as reduction in store-operated calcium currents at 10 uM by patch clamp assay relative to control; format: cell-based; procedure, shortened: as §1
# [27] = molecular target: Short transient receptor potential channel 1 & 3/Stromal interaction molecule 1/Calcium release-activated calcium channel protein 1 (Homo sapiens, UniProt P48995+Q13507+Q13586+Q96D31); test: Modulation of TRPC1/TRPC3/STIM1/Orai1 in HEK cells assessed as induction of store-operated calcium entry by measuring residual activity preincubated for 30 mins followed by tBhQ-mediated Ca2+ depletion and Ca2+ re-addition to extracellular solution measured for 600 secs by Fluo-4 AM-based fluorometric assay relative to control; format: cell-based
# [28] = Metabolic stability in CD1 mouse plasma assessed as residual compound level at 50 uM after 30 mins by LC-UV analysis; format: ADME, cell-free; conditions: read-out: Stability
# Procedure, shortened: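 Compounds incubated in mouse plasma for 30 min; percentage of residual substrate determined.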
# [29] = molecular target: Stromal interaction molecule 1 & 2/Calcium release-activated calcium channel protein 1 (Homo sapiens, UniProt Q13586+Q96D31+Q9P246); test: Inhibition of STIM1/STIM2/Orai1 (unknown origin) expressed in mouse BV2 cells assessed as induction of store-operated calcium entry by measuring residual activity preincubated for 30 mins followed by tBhQ, mediated Ca2+ depletion and re-addition measured for 600 secs by Fluo-4 AM-based fluorometric assay; format: cell-based
# [30] = Cytotoxicity against HEK cells assessed as cell viability at 10 uM by MTT assay relative to control; format: cell-based; conditions: human, read-out: Activity
# Procedure, shortened: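 Hek cells treated 24 h with compound at 10 μM; viability determined by MTT assay.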
# [31] = tested on: Jurkat; test: Induction of store-operated calcium entry in human Jurkat cells assessed as induction of store-operated calcium entry by measuring residual activity at 100 uM preincubated for 30 mins followed by tBhQ-mediated Ca2+ depletion and Ca2+ re-addition to extracellular solution measured for 600 secs by Fluo-4 AM-based fluorometric assay relative to control; format: cell-based
# [32] = molecular target: T3, Short transient receptor potential channel 1 & 3/Stromal interaction molecule 1/Calcium release-activated calcium channel protein 1 (Homo sapiens); test: Modulation of TRPC1/TRPC3/STIM1/Orai1 in HEK cells assessed as induction of store-operated calcium entry by measuring residual activity at 100 uM preincubated for 30 mins followed by tBhQ-mediated Ca2+ depletion and Ca2+ re-addition to extracellular solution measured for 600 secs by Fluo-4 AM-based fluorometric assay relative to control; format: cell-based
# T2 sequence (Q13586 23-685 partner limits assumed): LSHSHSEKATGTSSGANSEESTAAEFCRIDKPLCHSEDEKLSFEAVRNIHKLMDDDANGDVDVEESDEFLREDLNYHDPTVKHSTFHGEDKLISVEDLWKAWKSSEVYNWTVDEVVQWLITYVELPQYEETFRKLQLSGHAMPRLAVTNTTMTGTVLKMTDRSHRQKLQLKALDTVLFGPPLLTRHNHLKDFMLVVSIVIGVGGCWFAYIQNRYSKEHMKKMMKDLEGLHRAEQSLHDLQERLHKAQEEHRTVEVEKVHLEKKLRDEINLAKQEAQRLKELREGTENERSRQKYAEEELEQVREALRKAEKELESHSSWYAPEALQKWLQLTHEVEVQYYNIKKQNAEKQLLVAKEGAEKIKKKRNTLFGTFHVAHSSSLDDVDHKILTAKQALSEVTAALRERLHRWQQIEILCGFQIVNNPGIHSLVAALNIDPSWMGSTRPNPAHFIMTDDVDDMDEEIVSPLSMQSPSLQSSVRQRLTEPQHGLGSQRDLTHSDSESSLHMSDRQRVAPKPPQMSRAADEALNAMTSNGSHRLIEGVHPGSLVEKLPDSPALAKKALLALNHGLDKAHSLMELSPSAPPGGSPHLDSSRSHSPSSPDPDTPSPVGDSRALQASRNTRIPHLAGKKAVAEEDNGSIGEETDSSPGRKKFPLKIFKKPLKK
# T2 sequence (Q96D31 whole entry): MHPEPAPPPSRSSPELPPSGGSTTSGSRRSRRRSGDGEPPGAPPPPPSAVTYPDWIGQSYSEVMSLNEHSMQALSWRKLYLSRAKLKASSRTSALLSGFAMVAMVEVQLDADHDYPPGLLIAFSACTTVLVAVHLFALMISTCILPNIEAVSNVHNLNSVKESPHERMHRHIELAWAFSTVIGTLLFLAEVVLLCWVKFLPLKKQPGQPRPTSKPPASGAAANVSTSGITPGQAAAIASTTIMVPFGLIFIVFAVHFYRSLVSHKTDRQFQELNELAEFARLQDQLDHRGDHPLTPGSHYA
# T3 sequence (P48995 whole entry partner): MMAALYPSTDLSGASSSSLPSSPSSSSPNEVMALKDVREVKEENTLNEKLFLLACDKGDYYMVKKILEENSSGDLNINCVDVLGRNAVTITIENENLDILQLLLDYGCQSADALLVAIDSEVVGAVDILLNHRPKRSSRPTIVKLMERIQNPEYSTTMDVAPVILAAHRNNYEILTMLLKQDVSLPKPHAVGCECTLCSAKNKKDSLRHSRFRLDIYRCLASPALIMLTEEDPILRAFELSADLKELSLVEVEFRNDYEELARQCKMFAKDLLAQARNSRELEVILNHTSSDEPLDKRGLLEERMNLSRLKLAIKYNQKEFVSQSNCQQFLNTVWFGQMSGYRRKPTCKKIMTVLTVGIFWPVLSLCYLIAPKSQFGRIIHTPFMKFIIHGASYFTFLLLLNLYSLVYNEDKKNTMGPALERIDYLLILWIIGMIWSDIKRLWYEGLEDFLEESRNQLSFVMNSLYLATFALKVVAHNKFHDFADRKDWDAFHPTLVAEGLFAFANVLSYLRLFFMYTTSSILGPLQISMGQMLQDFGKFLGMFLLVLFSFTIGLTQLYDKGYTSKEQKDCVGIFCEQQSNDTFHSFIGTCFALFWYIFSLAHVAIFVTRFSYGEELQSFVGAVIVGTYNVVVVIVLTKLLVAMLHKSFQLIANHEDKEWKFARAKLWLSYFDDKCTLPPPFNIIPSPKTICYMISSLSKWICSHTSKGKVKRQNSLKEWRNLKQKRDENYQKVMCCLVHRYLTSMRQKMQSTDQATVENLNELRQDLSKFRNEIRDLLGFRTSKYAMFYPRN
# T3 sequence (Q13507 whole entry partner): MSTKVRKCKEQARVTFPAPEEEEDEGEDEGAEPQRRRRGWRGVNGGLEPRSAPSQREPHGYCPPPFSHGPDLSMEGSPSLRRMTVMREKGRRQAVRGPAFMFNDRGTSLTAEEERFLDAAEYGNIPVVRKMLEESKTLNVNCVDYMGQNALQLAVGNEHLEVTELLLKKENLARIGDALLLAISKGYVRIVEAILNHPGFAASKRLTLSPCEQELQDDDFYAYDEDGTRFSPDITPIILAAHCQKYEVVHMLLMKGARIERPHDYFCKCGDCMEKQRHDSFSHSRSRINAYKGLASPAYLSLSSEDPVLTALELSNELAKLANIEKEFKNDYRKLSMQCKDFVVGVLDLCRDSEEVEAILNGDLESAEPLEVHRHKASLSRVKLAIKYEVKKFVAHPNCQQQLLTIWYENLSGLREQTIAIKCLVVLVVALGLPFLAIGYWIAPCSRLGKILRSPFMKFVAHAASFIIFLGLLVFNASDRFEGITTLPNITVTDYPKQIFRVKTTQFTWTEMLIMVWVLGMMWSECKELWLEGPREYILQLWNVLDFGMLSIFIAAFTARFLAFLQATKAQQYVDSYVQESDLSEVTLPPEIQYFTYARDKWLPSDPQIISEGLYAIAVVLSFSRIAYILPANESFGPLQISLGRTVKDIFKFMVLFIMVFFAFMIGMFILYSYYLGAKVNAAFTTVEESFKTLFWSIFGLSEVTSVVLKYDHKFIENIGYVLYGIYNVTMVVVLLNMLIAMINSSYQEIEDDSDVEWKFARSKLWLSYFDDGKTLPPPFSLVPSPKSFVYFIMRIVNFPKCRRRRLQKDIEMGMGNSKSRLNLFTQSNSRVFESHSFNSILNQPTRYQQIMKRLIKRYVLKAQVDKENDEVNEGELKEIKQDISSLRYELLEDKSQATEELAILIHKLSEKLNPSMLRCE
# T3 sequence (Q13586 23-685 partner limits assumed): as the sequence (Q13586 23-685 partner limits assumed) above
# T3 sequence (Q96D31 whole entry): as the sequence (Q96D31 whole entry) above
# Chain of Transient receptor potential cation channel subfamily V member 1 (Homo sapiens) (Q8NER1 whole entry): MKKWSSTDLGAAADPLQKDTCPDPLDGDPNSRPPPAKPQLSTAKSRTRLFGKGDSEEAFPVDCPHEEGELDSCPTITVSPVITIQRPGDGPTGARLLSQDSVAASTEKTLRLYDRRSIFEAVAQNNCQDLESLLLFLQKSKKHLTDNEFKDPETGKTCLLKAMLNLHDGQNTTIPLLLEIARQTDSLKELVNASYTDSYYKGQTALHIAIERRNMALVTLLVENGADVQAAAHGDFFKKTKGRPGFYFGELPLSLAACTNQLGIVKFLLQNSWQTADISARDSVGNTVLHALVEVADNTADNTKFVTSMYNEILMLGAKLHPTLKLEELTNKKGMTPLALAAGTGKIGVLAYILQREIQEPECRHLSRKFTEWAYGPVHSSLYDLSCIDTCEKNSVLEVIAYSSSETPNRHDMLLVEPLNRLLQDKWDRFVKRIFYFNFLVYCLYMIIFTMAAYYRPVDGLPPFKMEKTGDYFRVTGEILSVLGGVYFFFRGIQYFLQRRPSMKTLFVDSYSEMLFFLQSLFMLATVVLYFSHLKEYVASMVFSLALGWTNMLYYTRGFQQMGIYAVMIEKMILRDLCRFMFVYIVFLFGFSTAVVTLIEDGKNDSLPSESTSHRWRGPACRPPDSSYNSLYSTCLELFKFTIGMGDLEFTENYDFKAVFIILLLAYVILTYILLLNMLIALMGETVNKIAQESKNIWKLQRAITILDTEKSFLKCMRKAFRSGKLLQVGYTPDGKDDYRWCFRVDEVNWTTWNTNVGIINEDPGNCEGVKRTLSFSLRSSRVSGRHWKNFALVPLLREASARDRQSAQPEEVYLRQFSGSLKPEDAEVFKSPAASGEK
# Chain of Transient receptor potential cation channel subfamily M member 8 (Homo sapiens) (Q7Z2W7 whole entry, looked up): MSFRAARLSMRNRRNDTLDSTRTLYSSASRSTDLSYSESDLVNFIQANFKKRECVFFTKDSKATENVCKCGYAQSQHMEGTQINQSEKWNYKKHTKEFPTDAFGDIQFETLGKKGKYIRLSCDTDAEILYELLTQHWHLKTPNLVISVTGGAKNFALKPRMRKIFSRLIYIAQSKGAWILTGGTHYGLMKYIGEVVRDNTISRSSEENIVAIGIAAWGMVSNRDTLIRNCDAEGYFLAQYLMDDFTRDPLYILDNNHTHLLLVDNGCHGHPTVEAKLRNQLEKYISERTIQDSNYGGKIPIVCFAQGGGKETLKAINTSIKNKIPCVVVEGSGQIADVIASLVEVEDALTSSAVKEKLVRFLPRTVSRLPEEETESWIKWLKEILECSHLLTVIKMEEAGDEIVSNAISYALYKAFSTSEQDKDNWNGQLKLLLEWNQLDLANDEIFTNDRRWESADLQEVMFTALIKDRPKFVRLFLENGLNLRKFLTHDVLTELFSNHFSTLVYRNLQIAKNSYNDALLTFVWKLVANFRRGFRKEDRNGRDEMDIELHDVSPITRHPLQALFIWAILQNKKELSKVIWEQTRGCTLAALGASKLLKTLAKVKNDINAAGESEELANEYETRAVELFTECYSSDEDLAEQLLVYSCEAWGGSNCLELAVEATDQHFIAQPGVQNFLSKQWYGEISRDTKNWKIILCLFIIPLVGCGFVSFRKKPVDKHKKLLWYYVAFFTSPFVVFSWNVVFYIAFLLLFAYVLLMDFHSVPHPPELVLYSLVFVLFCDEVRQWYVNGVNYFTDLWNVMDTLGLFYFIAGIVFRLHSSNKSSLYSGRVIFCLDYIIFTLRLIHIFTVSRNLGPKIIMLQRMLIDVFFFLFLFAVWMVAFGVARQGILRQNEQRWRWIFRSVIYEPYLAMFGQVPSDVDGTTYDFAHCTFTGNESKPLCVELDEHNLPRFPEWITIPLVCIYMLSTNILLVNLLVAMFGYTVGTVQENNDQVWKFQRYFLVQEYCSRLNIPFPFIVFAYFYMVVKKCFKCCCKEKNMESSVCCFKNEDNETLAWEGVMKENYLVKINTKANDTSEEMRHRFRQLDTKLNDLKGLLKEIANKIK
structure (smiles),measurement,setting,value
CCOC(=O)c1cnn(-c2ccc(-c3cn(-c4ccc(Cl)cc4)nn3)cc2)c1C(F)(F)F,Activity,[1],inactive
same,Activity,[2],Active
same,Activity,[3],Active
same,Activity,[4],Active
same,Activity,[5],Active
same,Activity,[6],inactive
same,Activity,[7],Active
same,Activity,[8],Active
same,Activity,[9],Active
same,inhibition,[10],inactive
same,Activity,[11],197%
same,Activity,[12],inactive
same,Activity,[13],Active
same,inhibition,[14],inactive
same,inhibition,[15],inactive
same,Activity,[16],153%
same,Activity,[17],Active
same,Activity,[18],Active
same,inhibition,[19],inactive
same,Activity,[20],inactive
same,Activity,[21],142%
same,Activity,[22],Active
CCOC(=O)c1cnn(-c2ccc(-n3cc(-c4cccc(C(=O)O)c4)nn3)cc2)c1C(F)(F)F,residual activity,[23],< 100%
same,IC50,[24],600 nM
same,Drug metabolism,[25],Metabolite_Notdetected
same,inhibition,[26],40%
same,IC50,[27],600 nM
same,"remaining at 0.5 h, 50 µM",[28],0%
same,IC50,[29],4900 nM
same,viability at 10 µM,[30],84%
same,inhibition,[10],inactive
same,Activity,[11],12.8%
same,inhibition,[14],inactive
same,inhibition,[15],inactive
same,Activity,[16],54.7%
same,residual activity,[31],< 100%
same,inhibition,[19],Active
same,Activity,[21],12.8%
same,residual activity,[32],< 100%
